The values that follow come from publication PMC3428507 (Journal of molecular biology, 2012).

One assay concerns H3 (1-42). As to the kind of experiment: 15N-labeled H3. The format is binding, human. Conditions: 80 μM 15N-H3, 2 equivalents unlabeled Pf1 PHD1; 20 mM Tris-d11 pH 6.0, 50 mM NaCl, 10 μM ZnSO4, 15 mM DTT, 25 °C.
In another assay the target is Pf1 PHD1 (Homo sapiens, UniProt Q96QT6). The experiment in a line: NMR of mixture of 15N-MRG15 CD and 15N-Pf1 PHD1. The format is binding. Conditions: 1:1 mixture, absence of histone targets. In short, it runs like this: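 Both proteins were recombinant, expressed in E. coli BL21(DE3) and uniformly 15N-labelled by growth in M9 minimal medium with 15N-ammonium sulfate. They were purified by affinity resin, TEV cleavage and reversed-phase HPLC, then lyophilized; labelling was confirmed by ESI-MS. Pf1 PHD1 was refolded in 6 M Gdn-HCl with 50 mM DTT (42 °C, 5 h), given ZnSO4, and gel-filtered. Concentrations were measured spectrophotometrically.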

Assay [1] deals with Pf1 PHD1/MBD (residues 48–241). The experiment in a line: NMR of 15N-labeled Pf1 PHD1/MBD with MRG15 proteins. Format: binding, human.
In assay [2] the test system is Pf1 PHD1 (residues 48–116). As to the kind of experiment: NMR of 15N-labeled Pf1 PHD1 with full-length MRG15 and Pf1 MBD. Format: binding, human. Conditions: 1:1 mixture with full-length MRG15; pH 7.5, 25 °C.

B1: PHD1: human Pf1 PHD1 domain (residues 48–116) (protein)
chain: RRSGRATNHDSCDSCKEGGDLLCCDHCPAAFHLQCCNPPLSEEMLPPGEWMCHRCTVRRKKREQKKELG
modifications: left off: GST, end not stated, cleaved
Regarding B1, the “perturbation of H3 (1-42) resonances” value with H3 (1-42) was “The amide resonances of Thr3 and Lys4 were broadened beyond detection upon PHD1 addition while that of Thr6 was significantly broadened”.

B2: MRG15 CD: MRG15 CD (residues 1–90) (protein)
chain: MAPKQDPKPKFQEGERVLCFHGPLLYEAKCVKVAIKDKQVKYFIHYSGWNKNWDEWVPESRVLKYVDTNLQKQRELQKANQEQYAEGKMR
modifications: left off: His6, N-terminal, cleaved
With B2, the “direct interaction of MRG15 CD and Pf1 PHD1” value with Pf1 PHD1 is recorded as “largely unperturbed”. Also, the “involvement of MRG15 CD in PHD1 interactions” value in assay [1] (1D 1H NMR of Pf1 PHD1/MBD-MRG15 complex (Supp. Fig. S4)) is listed as “appeared to be not involved in PHD1 interactions”.

B3: full-length MRG15: full-length MRG15 (residues 1–323) (protein)
chain: MAPKQDPKPKFQEGERVLCFHGPLLYEAKCVKVAIKDKQVKYFIHYSGWNKNWDEWVPESRVLKYVDTNLQKQRELQKANQEQYAEGKMRGAAPGKKTSGLQQKNVEVKTKKNKQKTPGNGDGGSTSETPQPPRKKRARVDPTVENEETFMNRVEVKVKIPEELKPWLVDDWDLITRQKQLFYLPAKKNVDSILEDYANYKKSRGNTDNKEYAVNEVVAGIKEYFNVMLGTQLLYKFERPQYAEILADHPDAPMSQVYGAPHLLRLFVRIGAMLAYTPLDEKSLALLLNYLHDFLKYLAKNSATLFSASDYEVAPPEYHRKAV
modifications: left off: His tag (from the vector pMCSG7), end not stated, state not stated
For B3, in assay [2], the “effect on 15N-PHD1 spectrum without Pf1 MBD” value is recorded as “little or no perturbations compared to the apo-PHD1”. In assay [1] (equimolar, 20 mM Tris pH 7.5, 50 mM NaCl, 10 μM ZnSO4, 15 mM DTT, 0.2% NaN3, 25 °C), the “effect on 15N-Pf1 PHD1/MBD spectrum” value was “disappearance of most of the resonances belonging to the PHD1 domain”.
